According to ChEMBL document CHEMBL1124730, “Acid-stable 2'-fluoro purine dideoxynucleosides as active agents against HIV” (1990):
Activity calls are given as the source filed them. The rule behind the calls is not given here.

Assays:
[1] = tested on: H9; assay: Percentage of gag protein expression using H9 cells at 20 uM on 12th day; assay type: functional, Homo sapiens
Summary of the method: (§1)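 H9 cells (105) were infected with HIV-1 (500 virus particles per cell) and cultured without or with drug at the stated concentration. On days 7, 10 and 12, the percentage of cells expressing HIV-1 p24 gag protein was scored by indirect immunofluorescence with murine monoclonal antibody M26.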

[2] = tested on: H9; assay: Percentage of gag protein expression using H9 cells at 200 uM on 12th day; assay type: functional, Homo sapiens; summary of the method: as §1
[3] = tested on: H9; assay: Percentage of gag protein expression using H9 cells at 100 uM on 10th day; assay type: functional, Homo sapiens; summary of the method: as §1
[4] = tested on: Human immunodeficiency virus 1; assay: Ability to protect CD4+ ATH8 cells from cytopathogenic effect of HIV-1; Active; assay type: functional, organism-based; conditions: ATH-8
[5] = tested on: H9 (Homo sapiens); assay: Percentage of gag protein expression using H9 cells at 0 uM on 12th day
[6] = tested on: H9; assay: Percentage of gag protein expression using H9 cells at 100 uM on 12th day; assay type: functional, Homo sapiens; summary of the method: as §1
[7] = tested on: H9; assay: Percentage of gag protein expression using H9 cells at 0 uM on 7th day; assay type: functional, Homo sapiens; summary of the method: as §1
[8] = tested on: H9; assay: Percentage of gag protein expression using H9 cells at 200 uM on 10th day; assay type: functional, Homo sapiens; summary of the method: as §1
[9] = tested on: H9; assay: Percentage of gag protein expression using H9 cells at 100 uM on 7th day; assay type: functional, Homo sapiens; summary of the method: as §1
[10] = tested on: H9; assay: Percentage of gag protein expression using H9 cells at 5 uM on 12th day; assay type: functional, Homo sapiens; summary of the method: as §1
[11] = tested on: H9 (Homo sapiens); assay: Percentage of gag protein expression using H9 cells at 0 uM on 10th day
[12] = tested on: H9; assay: Percentage of gag protein expression using H9 cells at 50 uM on 10th day; assay type: functional, Homo sapiens; summary of the method: as §1
[13] = tested on: H9; assay: Percentage of gag protein expression using H9 cells at 50 uM on 12th day; assay type: functional, Homo sapiens; summary of the method: as §1
[14] = tested on: H9; assay: Percentage of gag protein expression using H9 cells at 200 uM on 7th day; assay type: functional, Homo sapiens; summary of the method: as §1
[15] = tested on: H9; assay: Percentage of gag protein expression using H9 cells at 20 uM on 10th day; assay type: functional, Homo sapiens; summary of the method: as §1
[16] = tested on: H9; assay: Percentage of gag protein expression using H9 cells at 50 uM on 7th day; assay type: functional, Homo sapiens; summary of the method: as §1
[17] = tested on: H9; assay: Percentage of gag protein expression using H9 cells at 5 uM on 7th day; assay type: functional, Homo sapiens; summary of the method: as §1
[18] = tested on: H9; assay: Percentage of gag protein expression using H9 cells at 20 uM on 7th day; assay type: functional, Homo sapiens; summary of the method: as §1
[19] = tested on: H9; assay: Percentage of gag protein expression using H9 cells at 5 uM on 10th day; assay type: functional, Homo sapiens; summary of the method: as §1
[20] = tested on: Human immunodeficiency virus 1; assay: Ability to protect CD4+ ATH8 cells from cytopathogenic effects of HIV-1; No effect; assay type: functional, organism-based; conditions: ATH-8
[21] = tested on: Human immunodeficiency virus 1; assay: Ability to protect CD4+ ATH8 cells from cytopathogenic effects of HIV-1; Inactive; assay type: functional, organism-based; conditions: ATH-8

SMILES | Expression [1] | Expression [2] | Expression [3] | Activity [4] | Expression [5] | Expression [6] | Expression [7] | Expression [8] | Expression [9] | Expression [10] | Expression [11] | Expression [12] | Expression [13] | Expression [14] | Expression [15] | Expression [16] | Expression [17] | Expression [18] | Expression [19] | also measured
OCC1CC(F)C(n2cnc3c(O)ncnc32)O1 (stereo unspecified) | 61% | 60% | 12% | Active | 74% | 53% | 76% | 10% | 34% | 61% | 71% | 24% | 57% | 7% | 52% | 23% | 54% | 58% | 82% | 
Nc1ncnc2c1ncn2[C@H]1CC[C@@H](CO)O1 | 8% | 0% | 0% |  | 84% | 0% | 79% | 0% | 0% | 86% | 70% | 0% | 2% | 0% | 0% | 0% | 48% | 1% | 48% | Activity [20]: inactive
Nc1ncnc2c1ncn2[C@@H]1O[C@H](CO)C[C@@H]1F [LODENOSINE] | 53% | 0% | 34% |  | 79% | 50% | 79% | 0% | 10% | 66% | 71% | 20% | 19% | 0% | 37% | 18% | 58% | 61% | 73% | 
Nc1ncnc2c1ncn2[C@@H]1O[C@H](CO)C[C@H]1F |  |  |  |  |  |  |  |  |  |  |  |  |  |  |  |  |  |  |  | Activity [21]: inactive
O=c1[nH]cnc2c1ncn2[C@H]1CC[C@@H](CO)O1 [DIDANOSINE] | 48% | 0% | 0% | Active | 83% | 0% | 76% | 0% | 0% | 74% | 73% | 0% | 3% | 0% | 30% | 0% | 73% | 9% | 53% | 
